# Most compounds without a hit are left out; they make up all but 0.79% or so of the library.
# mIAP inh: inhibitors of mouse IAP, primary screen, biochemical, luminescence, uHTS. intestinal alkaline phosphatase [Mus musculus]. purified mouse IAP, CDP-Star luminescence, 30 min. inhibition, % at 10 µM. 330,000 tested, 0.2% active. AID 2806, 2010;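 active = inhibition of at least 40% at 10 µM in the primary screen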
# mIAP activ: activators of mouse IAP, primary screen, biochemical, luminescence, uHTS; intestinal alkaline phosphatase [Mus musculus]; muIAP, CDP-Star luminescence, 30 min; stronger effect = higher value; 1 = vehicle-only enzyme signal, 0 = enzyme-free wells; activation factor at 10 µM; 330,000 tested, 0.24% active; AID 2805, 2010;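 active = activation factor of at least 2 at 20 µM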
#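 System: Mouse IAP enzyme | Also added: CDP-Star substrate | Dosing: Compounds dispensed in DMSO | Schedule: 30 min enzyme-substrate-compound incubation at room temperature | Technique: Chemiluminescence readout | Control set: DMSO-only wells and no-enzyme negative control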
# hIAP inh: human IAP inhibitors, primary screen, biochemical, luminescence, uHTS | 330,000 tested, 0.12% active | AID 2544, 2010 | Intestinal-type alkaline phosphatase (Homo sapiens), P09923 | purified IAP, CDP-Star luminescence, 30 min | inhibition, % at 10 µM;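 active = inhibition reaching a set limit with compound at 10 µM in the primary screen, cut at about 35% in these data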
# Target sequence (P09923 whole entry, looked up): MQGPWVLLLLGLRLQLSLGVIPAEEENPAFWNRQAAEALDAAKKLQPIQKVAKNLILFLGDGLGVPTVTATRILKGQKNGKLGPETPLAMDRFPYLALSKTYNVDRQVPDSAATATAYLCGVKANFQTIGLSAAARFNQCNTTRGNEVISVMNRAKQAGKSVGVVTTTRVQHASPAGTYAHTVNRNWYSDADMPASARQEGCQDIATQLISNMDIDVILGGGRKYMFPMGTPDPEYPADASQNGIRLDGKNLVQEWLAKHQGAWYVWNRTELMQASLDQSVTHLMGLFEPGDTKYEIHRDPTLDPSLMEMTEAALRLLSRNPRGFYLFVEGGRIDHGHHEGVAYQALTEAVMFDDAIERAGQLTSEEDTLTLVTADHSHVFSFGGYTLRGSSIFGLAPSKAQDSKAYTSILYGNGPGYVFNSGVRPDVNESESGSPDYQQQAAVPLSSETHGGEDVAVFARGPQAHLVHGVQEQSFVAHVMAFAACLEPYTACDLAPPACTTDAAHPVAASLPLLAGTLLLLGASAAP
# bIAP activator: bovine intestinal alkaline phosphatase activators, primary screen, biochemical, bovine IAP, CDP-star luminescence; purified bovine IAP, 30 min; stronger effect = higher value; fold of DMSO-control signal, blank-subtracted; 200,000 tested, 0.17% active; AID 1016, 2008; activation factor at 20 µM; alkaline phosphatase, intestinal [Bos taurus];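 active = activation factor of 2 or more at 20 µM, a signal rise over negative controls twice the positive control's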
# bIAP inhibitor: bovine intestinal alkaline phosphatase inhibitors, primary screen, selectivity assay for TNAP inhibitor project, biochemical, bovine IAP, CDP-star luminescence | AID 1019, 2008 | inhibition, % at 20 µM | purified bovine IAP, 30 min | 190,000 tested, under 10 active;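 active = over 50% inhibition of intestinal alkaline phosphatase at 20 µM in the single-dose screen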
#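 test system = bovine IAP enzyme | medium = DEA buffer 100 mM, pH 9.8, with MgCl2 1.0 mM, ZnCl2 0.02 mM | detection = luminescence | dosing = single compound dose of 20 µM, 2% DMSO final | incubation = 30 min reaction at room temperature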
# hIAP activ: human IAP activators, primary screen, biochemical, luminescence, uHTS. Intestinal-type alkaline phosphatase (Homo sapiens), P09923. purified human IAP, CDP-Star luminescence, 30 min; stronger effect = higher value; 1 = vehicle-only enzyme, 0 = enzyme-free background. activation factor at 10 µM. 330,000 tested, 0.16% active;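 active = activation factor of the enzyme at least 2-fold when tested at 20 µM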
# hIAP act conf: human IAP activators, confirmation, biochemical, luminescence, single concentration, uHTS hits; AID 434926, 2010; activation (%Activity, negative = activation), % at 8.3 µM; shares compounds with hIAP activ; 880 tested, 10% active; purified IAP, CDP-Star luminescence, 30 min; stronger effect = lower value;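 active = at least twofold enzyme activation in any of six single-dose repeats, which the averaged readout prints as negative percent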
# A number is an active result; n = inactive; x = not tested or not shown.
SMILES,mIAP inh,mIAP activ,hIAP inh,bIAP activator,bIAP inhibitor,hIAP activ,hIAP act conf
C1CN(CCN2CCOCC2)CCN1,n,n,n,x,x,n,x
CC1CCCN(C(C(=O)Nc2ccc3c(c2)OCCO3)c2ccccc2)C1 (stereo unspecified),n,n,n,n,n,n,x
O=C(NNC(=O)c1cc2ccccc2cc1O)Nc1ccc(Br)cc1,n,n,n,x,x,n,x
O=C1/C(=C\c2ccc(O)c(O)c2)SC(=S)N1Cc1ccccc1,n,n,54.6,x,x,n,n
O=C(NCc1ccccc1)c1nc2c(nnn2Cc2cccc(Cl)c2)c(=O)[nH]1,n,n,n,2.2,n,n,x
Cc1cc(C)cc(OCC(=O)NNC(=O)c2cc(C)[nH]n2)c1,n,n,n,n,n,2.1,-95
CCOC(=O)c1c(-c2ccccc2)csc1NC(=O)COc1ccc2c(C)cc(=O)oc2c1,n,n,44,n,n,n,n
O=C(Nc1ccccc1)Nc1cccc(Cl)c1Cl,n,2.92,n,n,n,n,x
O=C(O)CCn1nnc(-c2cccs2)n1,n,n,n,n,n,2,n
CCOc1ccc(OCC)c(NC(=O)Nc2ccc3c(c2)N(C)C(=O)CS3)c1,n,2.4,n,n,n,n,x
COc1c(C)cccc1C(=O)NC(=S)Nc1ccccc1N1CCCC1,n,n,35.1,x,x,n,n
Cc1cc(O)c(-c2cc(C(=O)NCCc3ccc(S(N)(=O)=O)cc3)[nH]n2)cc1C,n,n,n,x,x,2.2,n
COc1ccc(CCNC(=O)C2CCCN(c3ncccn3)C2)cc1 (stereo unspecified),n,n,n,n,n,n,x
O=C(O)CCN1C(=O)/C(=C/c2ccc(-c3nc4ccccc4s3)o2)SC1=S,n,n,n,n,n,n,x
O=C(Nc1ccc(F)cc1)c1ccc2snnc2c1,n,n,35.0,x,x,n,n
COc1ccc(CNC(=O)c2cc(-c3ccccc3O)n[nH]2)cc1,n,n,n,n,n,n,x
COc1cc(C(=O)NCC2(c3ccccc3)CCCC2)cc(OC)c1OC,n,n,n,x,x,n,x
COc1cc(OC)cc(C(=O)NNC(=O)c2nn(C)c(=O)c3ccccc23)c1,n,n,n,x,x,2.1,n
COc1ccc2c(c1)CCCC21NC(=O)N(CC(=O)NC(=O)NCc2ccccc2)C1=O (stereo unspecified),n,n,n,n,n,n,x
CC(NC(=O)Nc1ccc([N+](=O)[O-])cc1)C(c1ccccc1)N1CCOCC1 (stereo unspecified),n,n,n,n,n,n,x
COc1ccc(CC(NC(C)=O)C(=O)NC2CCN(C(=O)NCc3ccccc3)CC2)cc1 (stereo unspecified),n,n,36,n,n,n,n
NC(=S)N/N=C/c1cccc(O)c1O,n,n,n,n,n,2.2,n
CCNC(=S)NNC(=O)CSc1nc2ccccc2[nH]1,n,n,n,n,n,2.4,n
COc1ccccc1CNC(=O)COC(=O)c1cccc(-n2cnnn2)c1,n,n,n,x,x,n,x
COc1ccc(C(=O)N=C2CCC(C#N)=C3c4cc(OC)c(OC)cc4CCN23)cc1,n,n,n,n,n,2.1,n
SMILES,mIAP inh,mIAP activ,hIAP inh,bIAP activator,bIAP inhibitor,hIAP activ,hIAP act conf
CC(=O)N/N=C/c1cc(C(C)C)cc(/C=N/NC(C)=O)c1O,n,n,n,n,n,2.5,n
Cc1cccc(NC(=O)c2cc(-c3cc(C)ccc3O)n[nH]2)c1,n,n,n,x,x,2,n
CN(C)S(=O)(=O)c1cccc(NC(=O)CCc2nc3cc(S(=O)(=O)N4CCOCC4)ccc3n2C)c1,n,n,n,x,x,n,x
Cc1cccc(OCC(=O)Nc2cccc(O)c2)c1,n,n,n,n,n,2.17,n
Cn1nnnc1N=N/C(=N/Nc1ccccc1)c1ccccc1,n,n,46,x,x,n,n
Cc1cc(=O)[nH]c(-n2[nH]c3c(c2=O)CCCC3)n1,n,n,n,n,n,2.33,n
COc1ccc(S(=O)(=O)N(CC(=O)N2CCOCC2)Cc2ccccc2)cc1,n,n,n,n,n,3.2,n
CC(C)(C)OC(=O)NCCCC[C@@H](C(=O)NCCCCCCCCCCC(=O)N1CCN(C(=O)OC(C)(C)C)CC1)n1cc(CCO)nn1,n,n,n,x,x,n,x
Cc1nn(C)cc1/C=N\NC(=O)c1ccc2c(c1)c(C)c(C)n2Cc1ccccc1,n,2.3,n,8.3,n,n,x
O=c1oc(-c2ccc(O)c(O)c2)cc2cc(O)cc(O)c12,n,n,69,x,x,n,n
Cc1c(NC(=O)c2cccc(NC(=O)Cc3ccc(F)cc3)c2)c(=O)n(-c2ccccc2)n1C,n,n,n,x,x,n,x
CC(C)Oc1cccc(C(=O)Nc2ncn[nH]2)c1,n,n,n,x,x,2.2,n
Oc1c(N=Nc2ccccc2)sc2ccccc12,n,n,38,x,x,n,n
CC(=O)N1CCOc2ccc(S(=O)(=O)N3CCC(C(=O)Nc4ccc(C)cc4)CC3)cc21,n,n,n,x,x,n,x
CNC(=O)c1[nH]cnc1C(=O)Nc1ccccc1,n,n,n,x,x,n,x
CC1CN(Cc2ccccc2)c2nc3c(c(=O)n(CC(N)=O)c(=O)n3C)n2C1 (stereo unspecified),n,n,39,x,x,n,n
CCCCN1C(=O)C2(NNc3ccccc3O2)c2ccccc21 (stereo unspecified),n,n,n,2.7,n,n,x
Cc1cc(NC(=O)C(C)SCC(=O)OCc2c(Cl)cccc2Cl)no1 (stereo unspecified),n,n,n,x,x,n,x
CCN(CC(=O)NC(c1ccccc1)c1ccccc1)Cc1nc2ccccc2c(=O)[nH]1,n,n,n,2.4,n,2.1,n
CCc1ccc(C2C(C#N)=C(N)SC(N)=C2C#N)s1,n,n,n,n,n,n,x
O=C(CN1CCCC1)Nc1ccc(F)cc1,n,n,n,n,n,n,x
COc1ccc(/C=C(\CC(=O)O)c2nc3ccccc3o2)cc1,n,n,n,n,n,n,x
O=C(CSc1ccc2ccccc2n1)NCCCN1CCCC1=O,n,n,n,x,x,n,x
Cc1cc(NS(=O)(=O)c2ccc(NC(=O)C(C)Oc3ccc4c(C)cc(=O)oc4c3)cc2)no1 (stereo unspecified),n,n,n,n,n,2.6,n
CC1CCCN(C(=O)C2CCN(S(=O)(=O)c3cccc4nsnc34)CC2)C1 (stereo unspecified),n,n,49,x,x,n,n

# Compound activity deposited in PubChem BioAssay by Sanford-Burnham Center for Chemical Genomics.
